Results taken from ChEMBL document CHEMBL3244384, “3,4-Methylenedioxyphenyl-, isopropylidenedioxyphenyl-, and benzyl-substituted chiral 2-aminosuccinimides and 3-aminopyrrolidines. Stereoselective investigations of potential anti-parkinsonian, antipsychotic, and anticonvulsant activities” (J Med Chem, 1977).
Active and inactive are the calls of the source.

How the values were obtained:
[1] = Antagonist activity at acetylcholine receptor (unknown origin); set-up: species or system Homo sapiens
[2] = Neurotoxicity in ip dosed albino CD-1 mouse by rotarod test; type: toxicity, organism-based; conditions: in vivo
Procedure, shortened: (§1)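 Male CD-1 mice (20-25 g), groups of 6-12, given ip doses in aqueous solution (1.0 mL/100 g). Neurotoxicity = failure to stay 1 min on a rod turning at 6 rpm. Time of peak central activity found. TD50 and 95% limits by Litchfield-Wilcoxon from at least three points in the 10-90% range.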

[3] = test system: Mus musculus; test: Neurotoxicity in ip dosed albino CD-1 mouse assessed as time to peak central activity by rotarod test; type: toxicity, organism-based; conditions: in vivo; procedure, shortened: as §1
[4] = test system: Mus musculus; test: Anticonvulsant activity in ip dosed albino CD-1 mouse assessed as protection from maximal electroshock-induced seizures measured at time of peak effect; type: functional; conditions: CD-1, ip
Procedure, shortened: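 Male CD-1 mice (20-25 g) dosed ip in aqueous solution (1.0 mL/100 g). At time of peak rotarod activity, MES given by corneal electrodes (50-mA ac, 0.2 s). End point: abolition of hindlimb-extensor component.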

[5] = Protective index, ratio of TD50 for neurotoxicity to ED50 for anticonvulsant activity in ip dosed albino CD-1 mouse; type: toxicity, organism-based; conditions: in vivo, read-out: Ratio TD50/ED50
Procedure, shortened: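 Groups of 6-12 male CD-1 mice dosed ip across a range giving at least three points at 10-90% MES protection or rotarod neurotoxicity. ED50 and TD50 by Litchfield-Wilcoxon; PI = TD50/ED50, not calculated when protection is below 50%.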

[6] = test system: Mus musculus; test: Anticonvulsant activity in ip dosed albino CD-1 mouse assessed as threshold ratio for pentylenetetrazole-induced clonic seizures at 0.5 time TD50 measured at time of peak effect relative to saline-treated control; type: functional
Procedure, shortened: (§2)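 Male CD-1 mice (20-25 g) given saline or 0.5 TD50 test compound ip. At time of peak activity, pentylenetetrazole (0.5%) infused iv at 0.51 mL/min until minimal (clonic) or maximal (tonic-clonic) seizure. Threshold ratio = mean mg/kg pentylenetetrazole in treated mice ÷ mg/kg in saline mice, with 95% confidence intervals.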

[7] = test system: Mus musculus; test: Anticonvulsant activity in ip dosed albino CD-1 mouse assessed as threshold ratio for pentylenetetrazole-induced tonic-clonic seizures at 0.5 time TD50 measured at time of peak effect relative to saline-treated control; type: functional; procedure, shortened: as §2
[8] = test system: Mus musculus; test: Toxicity in albino CD-1 mouse assessed as twitching at >/= 6.1 mmol/kg, ip; type: organism-based; conditions: in vivo
[9] = test system: Mus musculus; test: Toxicity in albino CD-1 mouse assessed as increased excitability to touch at >/= 6.1 mmol/kg, ip; type: organism-based; conditions: in vivo
[10] = test system: Mus musculus; test: Toxicity in albino CD-1 mouse assessed as occasional clonic seizure-like movements at >/= 6.1 mmol/kg, ip; type: organism-based; conditions: in vivo
[11] = test system: Mus musculus; test: Toxicity in albino CD-1 mouse assessed as loss of righting reflex at >/= 6.1 mmol/kg, ip; type: organism-based; conditions: in vivo
[12] = test system: Mus musculus; test: Toxicity in albino CD-1 mouse assessed as behavioral effect at 2.81 mmol/kg, ip; type: organism-based; conditions: in vivo
[13] = test system: Mus musculus; test: Anti-parkinsonian activity in ip dosed albino CD-1 mouse assessed as inhibition of oxotremorine-induced diarrhea at 0.25 to 1 time TD50 administered 30 mins prior challenge; type: functional, organism-based
Procedure, shortened: (§3)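 Male CD-1 mice (20-25 g), groups of five, given test compound ip (aqueous, 1.0 mL/100 g) or saline 30 min before oxotremorine 1 mg/kg ip. Tremor intensity scored 0 absent, 1 mild, 2 moderate, 3 severe, summed over five animals; diarrhea and salivation also observed.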

[14] = test system: Mus musculus; test: Anti-parkinsonian activity in ip dosed albino CD-1 mouse assessed as inhibition of oxotremorine-induced salivation at 0.25 to 1 time TD50 administered 30 mins prior challenge; type: functional, organism-based; procedure, shortened: as §3
[15] = test system: Mus musculus; test: Anti-parkinsonian activity in ip dosed albino CD-1 mouse assessed as inhibition of oxotremorine-induced tremor at 0.25 to 1 time TD50 administered 30 mins prior challenge; type: functional, organism-based; procedure, shortened: as §3
[16] = test system: Mus musculus; test: Anti-parkinsonian activity in ip dosed albino CD-1 mouse assessed as inhibition of oxotremorine-induced tremor administered 30 mins prior challenge; type: functional, organism-based; procedure, shortened: as §3
[17] = test system: Mus musculus; test: Toxicity in albino CD-1 mouse assessed as sedation at >/= 2.68 mmol/kg, ip; type: organism-based; conditions: in vivo
[18] = test system: Mus musculus; test: Toxicity in albino CD-1 mouse assessed as loss of righting reflex at >/= 2.68 mmol/kg, ip; type: organism-based; conditions: in vivo
[19] = test system: Mus musculus; test: Toxicity in albino CD-1 mouse assessed as mortality at >/= 2.68 mmol/kg, ip; type: organism-based; conditions: in vivo
[20] = test system: Mus musculus; test: Toxicity in albino CD-1 mouse assessed as clonic-like seizure activity at >/= 2.68 mmol/kg, ip; type: organism-based; conditions: in vivo

Row | Structure (SMILES) | pA2 [1] | TD50 [2] [µmol/kg] | Time [3] [min] | ED50 [4] [µmol/kg] | selectivity ratio [5] | Ratio [6] | Ratio [7] | Activity [8] | Activity [9] | Activity [10] | Activity [11] | Activity [12] | Activity [13] | Activity [14] | Activity [15] | Activity [16] | Activity [17] | Activity [18] | Activity [19] | Activity [20]
1 | CCN[C@@H]1CCN(c2ccccc2)C1 | 3.5 |  |  |  |  |  |  |  |  |  |  |  |  |  |  |  |  |  |  | 
2 | CC(=O)N[C@H]1CC(=O)N(Cc2ccccc2)C1=O |  | 5280 | 30 | 1200 | 4.41 | 1.06 | 1.11 | Toxic | Toxic | Toxic | Toxic |  |  |  |  |  |  |  |  | 
3 | Cl.N[C@@H]1CC(=O)N(Cc2ccc3c(c2)OCO3)C1=O |  | 1830 | 15 | 720 | 2.54 | 1.61 | 1.18 |  |  |  |  | Non-toxic |  |  |  |  |  |  |  | 
4 | Cl.N[C@H]1CC(=O)N(c2ccc3c(c2)OCO3)C1=O |  | 5040 | 45 | 5040 |  | 1.08 | 0.92 |  |  |  |  |  | Active | Active | inactive |  |  |  |  | 
5 | Cl.N[C@H]1CC(=O)N(Cc2ccc3c(c2)OCO3)C1=O |  | 2000 | 15 | 700 | 2.85 | 1.54 | 1.09 |  |  |  |  | Non-toxic |  |  |  |  |  |  |  | 
6 | CC(=O)N[C@@H]1CC(=O)N(Cc2ccccc2)C1=O |  | 4760 | 30 | 1460 | 3.25 | 1.36 | 0.85 | Toxic | Toxic | Toxic | Toxic |  |  |  |  |  |  |  |  | 
7 | CC1(C)Oc2ccc(N3C(=O)C[C@@H](N)C3=O)cc2O1.Cl |  | 960 | 15 | 570 | 1.68 | 1.28 | 1.66 |  |  |  |  |  | inactive | inactive | Active | Dose-dependent effect | Toxic | Toxic | Toxic | Toxic
8 | CC1(C)Oc2ccc(N3C(=O)C[C@H](N)C3=O)cc2O1.Cl |  | 1220 | 30 | 840 | 1.45 | 1.36 | 1.34 |  |  |  |  |  | inactive | inactive | Active |  | Toxic | Toxic | Toxic | Toxic
9 | Cl.N[C@@H]1CC(=O)N(c2ccc3c(c2)OCO3)C1=O |  | 3330 | 45 | 3330 |  | 1.03 | 0.75 |  |  |  |  |  | Active | Active | inactive |  |  |  |  | 
10 | CCC1(C)CC(=O)NC1=O (stereo not given) [ETHOSUXIMIDE] |  | 2320 | 5 | 2320 |  | 1.34 | 1.71 |  |  |  |  |  |  |  |  |  |  |  |  | 
11 | O=C1N=C([O-])NC1(c1ccccc1)c1ccccc1.[Na+] [PHENYTOIN SODIUM] |  | 220 | 45 | 22 | 10 | 1.07 | 2.08 |  |  |  |  |  |  |  |  |  |  |  |  | 
12 | CN1C(=O)OC(C)(C)C1=O [TRIMETHADIONE] |  | 3980 | 5 | 3720 | 1.07 | 2.05 | 2.25 |  |  |  |  |  |  |  |  |  |  |  |  | 
